# Data from ChEMBL document CHEMBL1649165, “Activity profile in vitro of micafungin against Spanish clinical isolates of common and emerging species of yeasts and molds” (2009).
# Experiments:
# Assay type in all cases: functional
# [1] = system: Kazachstania pintolopesii; test: Antimicrobial activity against Candida pintolopesii by broth microdilution method; settings: Arxiozyma pintolopesii
# Method in brief: (§1)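 Clinical isolates from human patients, tested by broth microdilution using the AFST-EUCAST reference procedure for fermentative yeasts. The MIC was read per that reference method.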
# Geotrichum candidum = test: Antimicrobial activity against Galactomyces geotrichum by broth microdilution method
# [Candida] intermedia = Antimicrobial activity against Candida intermedia by broth microdilution method; settings: Sungouiella intermedia; method in brief: as §1
# Trichosporon inkin = test: Antimicrobial activity against Trichosporon inkin by broth microdilution method
# Method in brief: (§2)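 Nonfermentative yeast clinical isolates (Rhodotorula, Trichosporon) tested by broth microdilution. The EUCAST yeast recommendations were followed strictly, with one minor modification to improve growth. MIC was read as the endpoint.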
# Wickerhamomyces anomalus = test: Antimicrobial activity against Candida pelliculosa by broth microdilution method; settings: Hansenula anomala; method in brief: as §1
# Trichosporon = test: Antimicrobial activity against Trichosporon spp. by broth microdilution method; method in brief: as §2
# Diutina rugosa = test: Antimicrobial activity against Candida rugosa by broth microdilution method; method in brief: as §1
# Candida orthopsilosis = test: Antimicrobial activity against Candida orthopsilosis by broth microdilution method; settings: Lodderomyces orthopsilosis; method in brief: as §1
# [Candida] zeylanoides = Antimicrobial activity against Candida zeylanoides by broth microdilution method; settings: Dujonia zeylanoides; method in brief: as §1
# Trichosporon dermatis = test: Antimicrobial activity against Trichosporon dermatis by broth microdilution method; settings: Cutaneotrichosporon dermatis; method in brief: as §2
# Kluyveromyces marxianus = test: Antimicrobial activity against Candida kefyr by broth microdilution method; method in brief: as §1
# Candida parapsilosis = test: Antimicrobial activity against Candida parapsilosis by broth microdilution method; settings: Lodderomyces parapsilosis; method in brief: as §1
# Rhodotorula glutinis = test: Antimicrobial activity against Rhodotorula glutinis by broth microdilution method; method in brief: as §2
# Trichosporon jirovecii = test: Antimicrobial activity against Trichosporon jirovecii by broth microdilution method; settings: Cutaneotrichosporon jirovecii; method in brief: as §2
# Nakaseomyces glabratus = test: Antimicrobial activity against Candida glabrata by broth microdilution method; method in brief: as §1
# Candida tropicalis = test: Antimicrobial activity against Candida tropicalis by broth microdilution method; method in brief: as §1
# Pichia norvegensis = test: Antimicrobial activity against Candida norvegensis by broth microdilution method; method in brief: as §1
# [Candida] inconspicua = Antimicrobial activity against Candida inconspicua by broth microdilution method; settings: Pichia inconspicua; method in brief: as §1
# Naganishia albida = test: Antimicrobial activity against Cryptococcus albidus by broth microdilution method
# Method in brief: (§3)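 Clinical isolates of nonfermentative yeasts, tested by broth microdilution following EUCAST recommendations. The only change from that method was a minor modification to improve growth.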
# Pichia kudriavzevii = test: Antimicrobial activity against Candida krusei by broth microdilution method; method in brief: as §1
# Magnusiomyces capitatus = test: Antimicrobial activity against Dipodascus capitatus by broth microdilution method
# Yarrowia lipolytica = test: Antimicrobial activity against Yarrowia lipolytica by broth microdilution method
# Trichosporon asahii = test: Antimicrobial activity against Trichosporon asahii by broth microdilution method; method in brief: as §2
# Debaryomyces hansenii = test: Antimicrobial activity against Candida famata by broth microdilution method; method in brief: as §1
# Trichosporon domesticum = test: Antimicrobial activity against Trichosporon mycotoxinivorans by broth microdilution method; settings: Apiotrichum domesticum
# Method in brief: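 Spanish human clinical isolates were tested as nonfermentative yeasts by broth microdilution. The method strictly followed the EUCAST recommendations, with a minor modification to improve growth, and the read-out was the MIC.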
# [2] = system: Meyerozyma guilliermondii; test: Antimicrobial activity against Candida guilliermondii by broth microdilution method; method in brief: as §1
# Saccharomyces cerevisiae = test: Antimicrobial activity against Saccharomyces cerevisiae by broth microdilution method
# Papiliotrema laurentii = test: Antimicrobial activity against Cryptococcus laurentii by broth microdilution method; method in brief: as §3
# Ustilago = test: Antimicrobial activity against Ustilago spp by broth microdilution method
# Clavispora lusitaniae = test: Antimicrobial activity against Candida lusitaniae by broth microdilution method; method in brief: as §1
# Rhodotorula mucilaginosa = test: Antimicrobial activity against Rhodotorula mucilaginosa by broth microdilution method; method in brief: as §2
# Torulaspora delbrueckii = test: Antimicrobial activity against Candida coliculosa by broth microdilution method; method in brief: as §1
# Candida albicans = test: Antimicrobial activity against Candida albicans by broth microdilution method; method in brief: as §1
# Candida metapsilosis = test: Antimicrobial activity against Candida metapsilosis by broth microdilution method; settings: Lodderomyces metapsilosis; method in brief: as §1
# Trichosporon ovoides = test: Antimicrobial activity against Trichosporon ovoides by broth microdilution method; method in brief: as §2
# [3] = system: Cryptococcus deneoformans; test: Antimicrobial activity against Cryptococcus neoformans var. neoformans by broth microdilution method; method in brief: as §3
smiles,measurement,setting,value
Nc1nc(=O)[nH]cc1F [FLUCYTOSINE],MIC50,[1],0.25 µg/mL
same,MIC90,[1],16 µg/mL
same,MIC50,Geotrichum candidum,0.12 µg/mL
same,MIC90,Geotrichum candidum,0.25 µg/mL
same,MIC50,[Candida] intermedia,0.25 µg/mL
same,MIC90,[Candida] intermedia,16 µg/mL
same,MIC50,Trichosporon inkin,64 µg/mL
same,MIC90,Trichosporon inkin,> 64 µg/mL
same,MIC50,Wickerhamomyces anomalus,0.25 µg/mL
same,MIC90,Wickerhamomyces anomalus,16 µg/mL
same,MIC50,Trichosporon,16 µg/mL
same,MIC90,Trichosporon,> 64 µg/mL
same,MIC50,Diutina rugosa,0.25 µg/mL
same,MIC90,Diutina rugosa,16 µg/mL
same,MIC50,Candida orthopsilosis,0.25 µg/mL
same,MIC90,Candida orthopsilosis,16 µg/mL
same,MIC50,[Candida] zeylanoides,0.25 µg/mL
same,MIC90,[Candida] zeylanoides,16 µg/mL
same,MIC50,Trichosporon dermatis,16 µg/mL
same,MIC90,Trichosporon dermatis,> 64 µg/mL
same,MIC50,Kluyveromyces marxianus,0.5 µg/mL
same,MIC90,Kluyveromyces marxianus,4 µg/mL
same,MIC50,Candida parapsilosis,0.12 µg/mL
same,MIC90,Candida parapsilosis,0.25 µg/mL
same,MIC50,Rhodotorula glutinis,16 µg/mL
same,MIC90,Rhodotorula glutinis,> 64 µg/mL
same,MIC50,Trichosporon jirovecii,16 µg/mL
same,MIC90,Trichosporon jirovecii,> 64 µg/mL
same,MIC50,Nakaseomyces glabratus,0.12 µg/mL
same,MIC90,Nakaseomyces glabratus,0.25 µg/mL
same,MIC50,Candida tropicalis,0.12 µg/mL
same,MIC90,Candida tropicalis,0.25 µg/mL
same,MIC50,Pichia norvegensis,0.25 µg/mL
same,MIC90,Pichia norvegensis,16 µg/mL
same,MIC50,[Candida] inconspicua,0.25 µg/mL
same,MIC90,[Candida] inconspicua,16 µg/mL
same,MIC50,Naganishia albida,16 µg/mL
same,MIC90,Naganishia albida,> 64 µg/mL
same,MIC50,Pichia kudriavzevii,4 µg/mL
same,MIC90,Pichia kudriavzevii,8 µg/mL
same,MIC50,Magnusiomyces capitatus,0.12 µg/mL
same,MIC90,Magnusiomyces capitatus,1 µg/mL
same,MIC50,Yarrowia lipolytica,> 64 µg/mL
same,MIC90,Yarrowia lipolytica,> 64 µg/mL
same,MIC50,Trichosporon asahii,32 µg/mL
same,MIC90,Trichosporon asahii,> 64 µg/mL
same,MIC50,Debaryomyces hansenii,0.25 µg/mL
same,MIC90,Debaryomyces hansenii,16 µg/mL
same,MIC50,Trichosporon domesticum,16 µg/mL
same,MIC90,Trichosporon domesticum,> 64 µg/mL
same,MIC50,[2],0.12 µg/mL
same,MIC90,[2],0.25 µg/mL
same,MIC50,Saccharomyces cerevisiae,0.12 µg/mL
same,MIC90,Saccharomyces cerevisiae,0.5 µg/mL
same,MIC50,Papiliotrema laurentii,16 µg/mL
same,MIC90,Papiliotrema laurentii,> 64 µg/mL
same,MIC50,Ustilago,16 µg/mL
same,MIC90,Ustilago,> 64 µg/mL
same,MIC50,Clavispora lusitaniae,0.12 µg/mL
same,MIC90,Clavispora lusitaniae,16 µg/mL
same,MIC50,Rhodotorula mucilaginosa,0.25 µg/mL
same,MIC90,Rhodotorula mucilaginosa,1 µg/mL
same,MIC50,Torulaspora delbrueckii,0.25 µg/mL
same,MIC90,Torulaspora delbrueckii,16 µg/mL
same,MIC50,Candida albicans,0.12 µg/mL
same,MIC90,Candida albicans,0.5 µg/mL
same,MIC50,Candida metapsilosis,0.25 µg/mL
same,MIC90,Candida metapsilosis,16 µg/mL
same,MIC50,Trichosporon ovoides,16 µg/mL
same,MIC90,Trichosporon ovoides,> 64 µg/mL
same,MIC50,[3],16 µg/mL
same,MIC90,[3],32 µg/mL
OC(Cn1cncn1)(Cn1cncn1)c1ccc(F)cc1F [FLUCONAZOLE],MIC50,[1],8 µg/mL
same,MIC90,[1],> 64 µg/mL
same,MIC50,Geotrichum candidum,64 µg/mL
same,MIC90,Geotrichum candidum,> 64 µg/mL
same,MIC50,[Candida] intermedia,8 µg/mL
same,MIC90,[Candida] intermedia,> 64 µg/mL
same,MIC50,Trichosporon inkin,4 µg/mL
same,MIC90,Trichosporon inkin,4 µg/mL
same,MIC50,Wickerhamomyces anomalus,8 µg/mL
same,MIC90,Wickerhamomyces anomalus,> 64 µg/mL
same,MIC50,Trichosporon,16 µg/mL
same,MIC90,Trichosporon,> 64 µg/mL
same,MIC50,Diutina rugosa,8 µg/mL
same,MIC90,Diutina rugosa,> 64 µg/mL
same,MIC50,Candida orthopsilosis,8 µg/mL
same,MIC90,Candida orthopsilosis,> 64 µg/mL
same,MIC50,[Candida] zeylanoides,8 µg/mL
same,MIC90,[Candida] zeylanoides,> 64 µg/mL
same,MIC50,Trichosporon dermatis,16 µg/mL
same,MIC90,Trichosporon dermatis,> 64 µg/mL
same,MIC50,Kluyveromyces marxianus,0.25 µg/mL
same,MIC90,Kluyveromyces marxianus,0.5 µg/mL
same,MIC50,Candida parapsilosis,0.5 µg/mL
same,MIC90,Candida parapsilosis,1 µg/mL
same,MIC50,Rhodotorula glutinis,16 µg/mL
same,MIC90,Rhodotorula glutinis,> 64 µg/mL
same,MIC50,Trichosporon jirovecii,16 µg/mL
same,MIC90,Trichosporon jirovecii,> 64 µg/mL
same,MIC50,Nakaseomyces glabratus,4 µg/mL
same,MIC90,Nakaseomyces glabratus,32 µg/mL
same,MIC50,Candida tropicalis,0.25 µg/mL
same,MIC90,Candida tropicalis,2 µg/mL
same,MIC50,Pichia norvegensis,8 µg/mL
same,MIC90,Pichia norvegensis,> 64 µg/mL
same,MIC50,[Candida] inconspicua,8 µg/mL
same,MIC90,[Candida] inconspicua,> 64 µg/mL
same,MIC50,Naganishia albida,16 µg/mL
same,MIC90,Naganishia albida,> 64 µg/mL
same,MIC50,Pichia kudriavzevii,32 µg/mL
same,MIC90,Pichia kudriavzevii,> 64 µg/mL
same,MIC50,Magnusiomyces capitatus,16 µg/mL
same,MIC90,Magnusiomyces capitatus,32 µg/mL
same,MIC50,Yarrowia lipolytica,8 µg/mL
same,MIC90,Yarrowia lipolytica,> 64 µg/mL
same,MIC50,Trichosporon asahii,16 µg/mL
same,MIC90,Trichosporon asahii,> 64 µg/mL
same,MIC50,Debaryomyces hansenii,8 µg/mL
same,MIC90,Debaryomyces hansenii,> 64 µg/mL
same,MIC50,Trichosporon domesticum,16 µg/mL
same,MIC90,Trichosporon domesticum,> 64 µg/mL
same,MIC50,[2],4 µg/mL
same,MIC90,[2],> 64 µg/mL
same,MIC50,Saccharomyces cerevisiae,4 µg/mL
same,MIC90,Saccharomyces cerevisiae,> 64 µg/mL
same,MIC50,Papiliotrema laurentii,16 µg/mL
same,MIC90,Papiliotrema laurentii,> 64 µg/mL
same,MIC50,Ustilago,16 µg/mL
same,MIC90,Ustilago,> 64 µg/mL
same,MIC50,Clavispora lusitaniae,0.25 µg/mL
same,MIC90,Clavispora lusitaniae,1 µg/mL
same,MIC50,Rhodotorula mucilaginosa,> 64 µg/mL
same,MIC90,Rhodotorula mucilaginosa,> 64 µg/mL
same,MIC50,Torulaspora delbrueckii,8 µg/mL
same,MIC90,Torulaspora delbrueckii,> 64 µg/mL
same,MIC50,Candida albicans,0.12 µg/mL
same,MIC90,Candida albicans,0.25 µg/mL
same,MIC50,Candida metapsilosis,8 µg/mL
same,MIC90,Candida metapsilosis,> 64 µg/mL
same,MIC50,Trichosporon ovoides,16 µg/mL
same,MIC90,Trichosporon ovoides,> 64 µg/mL
same,MIC50,[3],16 µg/mL
same,MIC90,[3],> 64 µg/mL
